The source of these data is ChEMBL document CHEMBL1157306, “Capisterones A and B, which enhance fluconazole activity in Saccharomyces cerevisiae, from the marine green alga Penicillus capitatus” (J Nat Prod, 2006).

Calls of active or inactive are those of the source. The calls are words filed in the database; no cut-off is given here.

Data set [1] relates to Saccharomyces cerevisiae. The data set can be described thus: Potentiation of fluconazole-induced antifungal activity against Saccharomyces cerevisiae DSY 415 overexpressing Candida albicans CDR1 assessed as fractional inhibitory concentration at 12.8 uM. In kind it is functional. Put shortly:
(§1)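 Fluconazole dose-response curves were run alone and with a fixed concentration of second agent (22.5, 6.0 or 12.8 μM). Strains were S. cerevisiae null pump DSY 390 and DSY 415 overexpressing C. albicans CDR1 or MDR1. Growth inhibition was the read-out, and the fractional inhibitory concentration was derived from it.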

For data set [2], the system named is Saccharomyces cerevisiae. The data set can be described thus: Potentiation of fluconazole-induced antifungal activity against null pump Saccharomyces cerevisiae DSY 390 assessed as fractional inhibitory concentration at 12.8 uM. Format: functional. The method in brief: as §1
The subject of data set [3] is Saccharomyces cerevisiae. The data set can be described thus: Potentiation of fluconazole-induced antifungal activity against Saccharomyces cerevisiae DSY 415 overexpressing Candida albicans MDR1 assessed as fractional inhibitory concentration at 12.8 uM. Format: functional. Put shortly:
as §1

Data set [4] relates to Saccharomyces cerevisiae. The data set can be described thus: Antifungal activity against null pump Saccharomyces cerevisiae DSY 390. In kind it is functional, organism-based. The method in brief: (§2)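 Growth inhibition of S. cerevisiae strains with efflux pumps overexpressed (CDR1 or MDR1, DSY 415) or no pump (DSY 390) was measured across a dose range of test agent alone. IC50 was read from the dose-response curves.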

A further data set deals with Candida albicans. The data set can be described thus: Antifungal activity against Candida albicans. Format: functional, organism-based.
The test system of data set [5] is Saccharomyces cerevisiae. The data set can be described thus: Potentiation of fluconazole-induced antifungal activity against null pump Saccharomyces cerevisiae DSY 390 assessed as fractional inhibitory concentration at 22.5 uM. In kind it is functional. The method in brief: (§3)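 Pump-null S. cerevisiae DSY 390 was run in parallel with strains overexpressing C. albicans CDR1 or MDR1 efflux pumps. Growth-inhibition dose-response curves were recorded for fluconazole alone and for fluconazole with a fixed modulator concentration (22.5 or 6.0 μM). The interaction was expressed as a fractional inhibitory concentration (FIC) index.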

The test system of data set [6] is Saccharomyces cerevisiae. Nature of the data set: Antifungal activity against Saccharomyces cerevisiae DSY 415 overexpressing Candida albicans CDR1. Format: functional, organism-based. The method in brief:
as §2

The subject of data set [7] is Saccharomyces cerevisiae. The data set can be described thus: Antifungal activity against Saccharomyces cerevisiae DSY 415 overexpressing Candida albicans MDR1 at 67.4 uM. In kind it is functional, organism-based.
Data set [8] has as its system Saccharomyces cerevisiae. Nature of the data set: Antifungal activity against Saccharomyces cerevisiae DSY 415 overexpressing Candida albicans CDR1 at 67.4 uM. In kind it is functional, organism-based.
Data set [9] deals with Saccharomyces cerevisiae. The data set can be described thus: Antifungal activity against null pump Saccharomyces cerevisiae DSY 390 at 67.4 uM. Format: functional, organism-based.
For data set [10], the system named is Saccharomyces cerevisiae. Nature of the data set: Potentiation of fluconazole-induced antifungal activity against Saccharomyces cerevisiae DSY 415 overexpressing Candida albicans CDR1 assessed as fractional inhibitory concentration at 22.5 uM. In kind it is functional. The method in brief:
as §1

The test system of another data set is BT-549. Nature of the data set: Cytotoxicity against human BT549 cells. Format: functional, cell-based. The method in brief:
(§4)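 Human cancer cell lines (KB, SK-MEL, BT-549, SK-OV-3) tested alongside non-cancerous Vero cells, with test agent concentrations up to 35 μM.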

The test system of another data set is Aspergillus fumigatus. Nature of the data set: Antifungal activity against Aspergillus fumigatus. Format: functional, organism-based.
Data set [11] concerns Saccharomyces cerevisiae. The data set can be described thus: Antifungal activity against Saccharomyces cerevisiae DSY 415 overexpressing Candida albicans CDR1 at 12.8 uM. In kind it is functional, organism-based.
Another data set relates to Nakaseomyces glabratus. Nature of the data set: Antifungal activity against Candida glabrata. Format: functional, organism-based.
Another data set has as its system SK-OV-3. The data set can be described thus: Cytotoxicity against human SKOV3 cells. In kind it is functional, cell-based. Put shortly: as §4
The subject of data set [12] is Saccharomyces cerevisiae. The data set can be described thus: Antifungal activity against Saccharomyces cerevisiae DSY 415 overexpressing Candida albicans MDR1 at 12.8 uM. Format: functional, organism-based.
The subject of the next data set is SK-MEL. The data set can be described thus: Cytotoxicity against human SK-MEL cells. Format: functional, cell-based. Put shortly:
as §4

A further data set has as its system Cryptococcus neoformans. The data set can be described thus: Antifungal activity against Cryptococcus neoformans. In kind it is functional, organism-based.
Data set [13] concerns Saccharomyces cerevisiae. Nature of the data set: Antifungal activity against null pump Saccharomyces cerevisiae DSY 390 at 12.8 uM. In kind it is functional, organism-based.
Another data set deals with Pichia kudriavzevii. Nature of the data set: Antifungal activity against Candida krusei. In kind it is functional, organism-based.
Data set [14] has as its system Saccharomyces cerevisiae. The data set can be described thus: Antifungal activity against Saccharomyces cerevisiae DSY 415 overexpressing Candida albicans MDR1. Format: functional, organism-based. The method in brief: as §2
In data set [15] the test system is Saccharomyces cerevisiae. The data set can be described thus: Potentiation of fluconazole-induced antifungal activity against Saccharomyces cerevisiae DSY 415 overexpressing Candida albicans MDR1 assessed as fractional inhibitory concentration at 22.5 uM. In kind it is functional. The method in brief:
as §1

The next data set has as its system KB. The data set can be described thus: Cytotoxicity against human KB cells. In kind it is functional, cell-based. Put shortly:
as §4

Another data set deals with Vero. The data set can be described thus: Cytotoxicity against african green monkey Vero cells up to 35 uM. In kind it is cell-based. Conditions: chlorocebus sabaeus.
Data set [16] concerns Saccharomyces cerevisiae. The data set can be described thus: Potentiation of fluconazole-induced antifungal activity against Saccharomyces cerevisiae DSY 415 overexpressing Candida albicans MDR1 assessed as fractional inhibitory concentration at 6.03 uM. In kind it is functional. The method in brief:
as §1

Data set [17] relates to Saccharomyces cerevisiae. Nature of the data set: Potentiation of fluconazole-induced antifungal activity against null pump Saccharomyces cerevisiae DSY 390 assessed as fractional inhibitory concentration at 6.03 uM. Format: functional. Put shortly: as §3
For data set [18], the system named is Saccharomyces cerevisiae. Nature of the data set: Potentiation of fluconazole-induced antifungal activity against Saccharomyces cerevisiae DSY 415 overexpressing Candida albicans CDR1 assessed as fractional inhibitory concentration at 6.03 uM. In kind it is functional. Put shortly:
as §1

Usually IC50 stands for the midpoint of a concentration-inhibition curve.

Take `CC(C)[C@@H]1OC(=O)[C@@H](Cc2ccccc2)N(C)C(=O)[C@H](C(C)C)OC(=O)[C@@H](Cc2ccccc2)N(C)C(=O)[C@H](C(C)C)OC(=O)[C@@H](Cc2ccccc2)N(C)C1=O` [BEAUVERICIN]: the FIC50 is 0.05 with Saccharomyces cerevisiae [1], 2.67 with Saccharomyces cerevisiae [2] and 2 in the data set with Saccharomyces cerevisiae [3].

Regarding `CC(=O)OC[C@@]1(COS(=O)(=O)O)C(=O)CC[C@]23C[C@]24CC[C@]2(C)[C@@H]([C@H](C)CC(=O)CC(C)C)CC[C@@]2(C)[C@@H]4CC[C@@H]13` [CAPISTERONE A], the IC50 with Saccharomyces cerevisiae [4], in the data set on Saccharomyces cerevisiae [6] and with Saccharomyces cerevisiae [14] was more than 67 µM throughout. The outcome in the data set on Candida albicans, in the data set with Saccharomyces cerevisiae [7], in the data set with Saccharomyces cerevisiae [8], with Saccharomyces cerevisiae [9], in the data set with BT-549 and with Aspergillus fumigatus was inactive. Besides, the outcome in the data set with Saccharomyces cerevisiae [11], with Nakaseomyces glabratus, in the data set with SK-OV-3, in the data set on Saccharomyces cerevisiae [12], in the data set with SK-MEL and in the data set with Cryptococcus neoformans was inactive. The result in the data set with Saccharomyces cerevisiae [13], in the data set on Pichia kudriavzevii and in the data set on KB was inactive. Also, the FIC50 with Saccharomyces cerevisiae [5] amounted to 0.55; in the data set with Saccharomyces cerevisiae [10], 0.33; in the data set with Saccharomyces cerevisiae [15], 0.08. Besides, in the data set on Vero, the Activity result is given as “Not Active”.

For the molecule `CC(C)CC(=O)C[C@@H](C)[C@H]1CC[C@@]2(C)[C@@H]3CC[C@H]4[C@](CO)(COS(=O)(=O)O)C(=O)CC[C@@]45C[C@@]35CC[C@]12C` [CAPISTERONE B], the IC50 in the data set with Saccharomyces cerevisiae [4], in the data set with Saccharomyces cerevisiae [6] and with Saccharomyces cerevisiae [14] was 7 µM throughout. Also, the result in the data set on Candida albicans, in the data set with BT-549, in the data set on Aspergillus fumigatus, in the data set with Nakaseomyces glabratus, in the data set on SK-OV-3 and in the data set with SK-MEL was inactive. Besides, the result in the data set with Cryptococcus neoformans, with Pichia kudriavzevii and in the data set on KB was inactive. For the same molecule, the FIC50 in the data set with Saccharomyces cerevisiae [16] stood at 0.15; in the data set with Saccharomyces cerevisiae [17] it was 0.5; with Saccharomyces cerevisiae [18], 0.33. Further, in the data set on Vero, the Activity entry is given as “Not Active”.
